According to ChEMBL document CHEMBL4177755, “Combating Drug-Resistant Fungi with Novel Imperfectly Amphipathic Palindromic Peptides” (J Med Chem, 2018):

Columns and labels:
Candida albicans [1] = experiment: Fungicidal activity against fluconazole-resistant Candida albicans 17546 after 96 hrs; type: functional; settings: Candida albicans, 17546, 96 h; read-out: MFC99.9
Outline: (§1)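 After the 48 h, 28 °C broth microdilution in MOPS-buffered RPMI 1640 (inoculum (0.5−1) × 10^3 CFU/mL), 50 μL from each well was plated on YM agar for a further 48 h at 28 °C. MFC is the lowest concentration killing at least 99.9% of cells. Triplicate, three biological replicates.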

Escherichia coli [2] = experiment: Antibacterial activity against Escherichia coli ATCC 25922 after 18 hrs in presence of FeCl3 by broth dilution method; type: functional; settings: ATCC 25922, 18 h
[3] = Bactericidal activity against Salmonella pullorum ATCC 7913; type: functional, Salmonella enterica subsp. enterica serovar Pullorum; settings: Salmonella enterica, read-out: MBC99.9
Outline: (§2)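 Wells from the 24 h, 37 °C MHB microdilution plates (bacteria at a final (0.5−1) × 10^5 CFU/mL; peptide diluted in 0.2% BSA) were plated on agar and incubated overnight. MBC is the lowest concentration killing >99.9% of cells. Each test was reproduced at least 3 times.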

[4] = Cytotoxicity against HEK293T cells assessed as cell viability at 2 to 64 uM after 24 hrs by MTT assay relative to control; type: cell-based, HEK-293T; settings: human, read-out: Activity
Outline: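 MTT viability assay. RAW264.7 or HEK293T cells at (1.0−2.0) × 10^5 per well were exposed to a peptide concentration series for 24 h at 37 °C in 5% CO2. MTT was then added at 0.5 mg/mL final for 4 h; formazan was dissolved in DMSO and read at 570 nm. Results average three independent trials.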

[5] = system: Staphylococcus epidermidis; experiment: Antibacterial activity against Staphylococcus epidermidis ATCC 12228 after 24 hrs; type: functional; settings: ATCC 12228, 24 h
Outline: (§3)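 Broth microdilution. Mid-log bacteria in MHB at a final (0.5−1) × 10^5 CFU/mL were mixed with equal volumes of peptide serially diluted in 0.2% BSA. Plates were incubated 24 h at 37 °C and read at A492. MIC is the lowest concentration inhibiting 95% of growth. Each test was repeated at least 3 times.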

Candida albicans [6] = experiment: Fungicidal activity against Candida albicans 14936 after 96 hrs; type: functional; settings: Candida albicans, 14936, 96 h; read-out: MFC99.9; outline: as §1
Candida parapsilosis [7] = experiment: Fungicidal activity against Candida parapsilosis cgmcc 2.3989 after 96 hrs; type: functional; settings: Lodderomyces parapsilosis, cgmcc 2.3989, 96 h; read-out: MFC99.9
Outline: (§4)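 Wells from the 48 h, 28 °C RPMI 1640/MOPS microdilution plates were plated on YM agar and incubated a further 48 h at 28 °C. MFC is the lowest concentration killing at least 99.9% of cells. Run in triplicate with three biological replicates.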

Staphylococcus aureus [8] = experiment: Bactericidal activity against Staphylococcus aureus ATCC 29213; type: functional; settings: read-out: MBC99.9; outline: as §2
Salmonella typhimurium [9] = experiment: Bactericidal activity against Salmonella typhimurium ATCC 14028; type: functional, Salmonella enterica subsp. enterica serovar Typhimurium; settings: Salmonella enterica, read-out: MBC99.9; outline: as §2
Candida albicans [10] = experiment: Antifungal activity against Candida albicans SP3903 after 48 hrs by broth microdilution method; type: functional; settings: SP3903, 48 h
Outline: (§5)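 Modified CLSI M27-A2 broth microdilution. Yeast at (0.5−1) × 10^3 CFU/mL in MOPS-buffered RPMI 1640 was mixed 1:1 with peptide serially diluted in 0.2% BSA and incubated 48 h at 28 °C. Absorbance was read at 492 nm; MIC is the lowest concentration inhibiting 95% of growth. Triplicate, three biological replicates.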

Escherichia coli [11] = experiment: Antibacterial activity against Escherichia coli ATCC 25922 after 18 hrs in presence of MgCl2 by broth dilution method; type: functional; settings: ATCC 25922, 18 h
Pichia kudriavzevii [12] = experiment: Fungicidal activity against Candida krusei cgmcc 2.1857 after 96 hrs; type: functional; settings: cgmcc 2.1857, 96 h, read-out: MFC99.9; outline: as §4
Staphylococcus aureus [13] = experiment: Antibacterial activity against Staphylococcus aureus ATCC 29213 after 24 hrs; type: functional; settings: ATCC 29213, 24 h
Outline: (§6)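 Modified NCCLS broth microdilution. Mid-log bacteria at (0.5−1) × 10^5 CFU/mL in MHB were mixed 1:1 with peptide serially diluted in 0.2% BSA and incubated 24 h at 37 °C. Absorbance was read at 492 nm; MIC is the lowest concentration inhibiting 95% of growth. At least 3 repeats.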

Candida albicans [14] = experiment: Antifungal activity against fluconazole-resistant Candida albicans 56214 after 48 hrs by broth microdilution method; type: functional; settings: Candida albicans, 56214, 48 h; outline: as §5
Candida tropicalis = experiment: Antifungal activity against Candida tropicalis cgmcc 2.1975 after 48 hrs by broth microdilution method; type: functional; settings: cgmcc 2.1975, 48 h
Outline: (§7)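 Modified CLSI M27-A2 broth microdilution. Yeast were suspended in MOPS-buffered RPMI 1640 at a final (0.5−1) × 10^3 CFU/mL and mixed 1:1 with peptide serially diluted in 0.2% BSA. Plates were incubated 48 h at 28 °C and read at A492. MIC is the lowest concentration giving 95% inhibition. Run in triplicate with three biological replicates.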

Candida albicans [15] = experiment: Antifungal activity against Candida albicans cgmcc 2.2086 in presence of FeCl3 by broth dilution method; type: functional
Candida albicans [16] = experiment: Antifungal activity against Candida albicans 14936 after 48 hrs by broth microdilution method; type: functional; settings: Candida albicans, 14936, 48 h; outline: as §5
Staphylococcus aureus [17] = experiment: Antibacterial activity against methicillin-resistant Staphylococcus aureus ATCC 4330 after 24 hrs; type: functional; settings: ATCC 4330, 24 h; outline: as §6
Candida albicans [18] = experiment: Antifungal activity against Candida albicans cgmcc 2.2086 in presence of MgCl2 by broth dilution method; type: functional
Candida albicans [19] = experiment: Antifungal activity against Candida albicans cgmcc 2.2086 after 48 hrs by broth microdilution method; type: functional; settings: cgmcc 2.2086, 48 h; outline: as §5
Candida albicans [20] = experiment: Fungicidal activity against Candida albicans SP3902 after 96 hrs; type: functional; settings: SP3902, 96 h, read-out: MFC99.9; outline: as §1
Candida albicans [21] = experiment: Fungicidal activity against Candida albicans 58288 after 96 hrs; type: functional; settings: Candida albicans, 58288, 96 h; read-out: MFC99.9; outline: as §1
Pichia kudriavzevii [22] = experiment: Antifungal activity against Candida krusei cgmcc 2.1857 after 48 hrs by broth microdilution method; type: functional; settings: cgmcc 2.1857, 48 h; outline: as §7
Salmonella typhimurium [23] = experiment: Antibacterial activity against Salmonella typhimurium ATCC 14028 after 24 hrs; type: functional, Salmonella enterica subsp. enterica serovar Typhimurium; settings: Salmonella enterica, ATCC 14028, 24 h; outline: as §3
Candida albicans [24] = experiment: Antifungal activity against Candida albicans 58288 after 48 hrs by broth microdilution method; type: functional; settings: Candida albicans, 58288, 48 h; outline: as §5
Candida albicans [25] = experiment: Antifungal activity against Candida albicans cgmcc 2.2086 in presence of NH4Cl by broth dilution method; type: functional
Candida albicans [26] = experiment: Antifungal activity against Candida albicans SP3876 after 48 hrs by broth microdilution method; type: functional; settings: SP3876, 48 h; outline: as §5
Escherichia coli [27] = experiment: Antibacterial activity against Escherichia coli ATCC 25922 after 18 hrs in presence of ZnCl2 by broth dilution method; type: functional; settings: ATCC 25922, 18 h
Candida albicans [28] = experiment: Antifungal activity against Candida albicans SP3902 after 48 hrs by broth microdilution method; type: functional; settings: SP3902, 48 h; outline: as §5
Candida albicans [29] = experiment: Antifungal activity against Candida albicans cgmcc 2.2086 in presence of CaCl2 by broth dilution method; type: functional
Candida parapsilosis [30] = experiment: Antifungal activity against Candida parapsilosis cgmcc 2.3989 after 48 hrs by broth microdilution method; type: functional; settings: Lodderomyces parapsilosis, cgmcc 2.3989, 48 h; outline: as §7

Row | Substance | MFC (Candida albicans [1]) [µM] | MIC (Escherichia coli [2]) [µM] | MBC [3] [µM] | MIC95 [5] [µM] | MFC (Candida albicans [6]) [µM] | MFC (Candida parapsilosis [7]) [µM] | MBC (Staphylococcus aureus [8]) [µM] | MBC (Salmonella typhimurium [9]) [µM] | MIC95 (Candida albicans [10]) [µM] | MIC (Escherichia coli [11]) [µM] | MFC (Pichia kudriavzevii [12]) [µM] | MIC95 (Staphylococcus aureus [13]) [µM] | MIC95 (Candida albicans [14]) [µM] | MIC95 (Candida tropicalis) [µM] | MIC (Candida albicans [15]) [µM] | MIC95 (Candida albicans [16]) [µM] | MIC95 (Staphylococcus aureus [17]) [µM] | MIC (Candida albicans [18]) [µM] | MIC95 (Candida albicans [19]) [µM] | MFC (Candida albicans [20]) [µM] | also measured
1 | H-RRWRWWWRWRR-NH2 | 4 | 4 | 4 | 4 | 8 | 16 | 4 | 8 | 4 | 2 | 2 | 2 | 4 | 2 | 4 | 8 | 4 | 4 | 4 | 4 | viability at 24 h, up to 64 µM [4]: 70 to 80%; MFC (Candida albicans [21]): 8 µM; MIC95 (Pichia kudriavzevii [22]): 2 µM; MIC95 (Salmonella typhimurium [23]): 4 µM; MIC95 (Candida albicans [24]): 2 µM; MIC (Candida albicans [25]): 4 µM; MIC95 (Candida albicans [26]): 2 µM; MIC (Escherichia coli [27]): 4 µM; MIC95 (Candida albicans [28]): 4 µM; MIC (Candida albicans [29]): 8 µM; MIC95 (Candida parapsilosis [30]): 8 µM
2 | H-WWRRWRRWW-NH2 | 4 | 4 | 16 | 4 | 8 | 64 | 16 | 16 | 4 | 4 | 4 | 4 | 4 | 4 | 8 | 8 | 4 | 8 | 8 | 8 | MFC (Candida albicans [21]): 8 µM; MIC95 (Pichia kudriavzevii [22]): 4 µM; MIC95 (Salmonella typhimurium [23]): 8 µM; MIC95 (Candida albicans [24]): 8 µM; MIC (Candida albicans [25]): 8 µM; MIC95 (Candida albicans [26]): 4 µM; MIC (Escherichia coli [27]): 16 µM; MIC95 (Candida albicans [28]): 8 µM; MIC (Candida albicans [29]): 16 µM; MIC95 (Candida parapsilosis [30]): 32 µM
3 | H-RRIRIIIRIRR-NH2 | 2 | 4 | 4 | 4 | 2 | 8 | 8 | 4 | 1 | 2 | 2 | 4 | 1 | 1 | 2 | 2 | 4 | 2 | 2 | 2 | viability at 24 h, up to 64 µM [4]: > 85%; MFC (Candida albicans [21]): 2 µM; MIC95 (Pichia kudriavzevii [22]): 2 µM; MIC95 (Salmonella typhimurium [23]): 4 µM; MIC95 (Candida albicans [24]): 2 µM; MIC (Candida albicans [25]): 2 µM; MIC95 (Candida albicans [26]): 1 µM; MIC (Escherichia coli [27]): 4 µM; MIC95 (Candida albicans [28]): 2 µM; MIC (Candida albicans [29]): 4 µM; MIC95 (Candida parapsilosis [30]): 4 µM
